Reference: the M2OR odorant receptor database

Columns and labels:
Details in all cases: stereoisomer not certain
[1] = biological target: T1, OR10A2 (Homo sapiens) (UniProt Q9H208)
T1 sequence (whole entry): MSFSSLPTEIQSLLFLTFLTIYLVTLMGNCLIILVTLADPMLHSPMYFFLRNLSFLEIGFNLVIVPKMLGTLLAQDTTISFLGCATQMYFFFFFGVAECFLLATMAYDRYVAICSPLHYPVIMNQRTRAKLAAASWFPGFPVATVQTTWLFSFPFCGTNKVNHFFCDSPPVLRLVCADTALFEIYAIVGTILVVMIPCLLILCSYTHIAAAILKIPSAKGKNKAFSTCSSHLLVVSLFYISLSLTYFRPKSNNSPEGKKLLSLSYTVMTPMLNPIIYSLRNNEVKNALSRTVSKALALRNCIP
In short: (§1)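 Whether a receptor–molecule pair is responsive (active) rests on the original authors' judgment that its measured signal was statistically different from baseline. Pairs without that judgment are non-responsive (inactive). Sources used varied assay methods, commonly transient luciferase assays in mammalian cell lines.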

[2] = biological target: T2, OR10A3 (Homo sapiens) (UniProt P58181)
T2 sequence (whole entry): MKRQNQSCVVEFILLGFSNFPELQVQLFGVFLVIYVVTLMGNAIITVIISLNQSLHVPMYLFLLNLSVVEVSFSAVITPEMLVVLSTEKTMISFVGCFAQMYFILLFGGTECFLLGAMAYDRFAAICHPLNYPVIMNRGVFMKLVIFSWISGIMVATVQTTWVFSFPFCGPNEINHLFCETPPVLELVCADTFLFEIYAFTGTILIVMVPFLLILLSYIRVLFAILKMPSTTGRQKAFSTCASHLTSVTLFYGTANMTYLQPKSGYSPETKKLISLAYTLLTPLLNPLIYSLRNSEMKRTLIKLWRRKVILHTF
In short: as §1

[3] = biological target: T3, OR10A4 (Homo sapiens) (UniProt Q9H209)
T3 sequence (whole entry): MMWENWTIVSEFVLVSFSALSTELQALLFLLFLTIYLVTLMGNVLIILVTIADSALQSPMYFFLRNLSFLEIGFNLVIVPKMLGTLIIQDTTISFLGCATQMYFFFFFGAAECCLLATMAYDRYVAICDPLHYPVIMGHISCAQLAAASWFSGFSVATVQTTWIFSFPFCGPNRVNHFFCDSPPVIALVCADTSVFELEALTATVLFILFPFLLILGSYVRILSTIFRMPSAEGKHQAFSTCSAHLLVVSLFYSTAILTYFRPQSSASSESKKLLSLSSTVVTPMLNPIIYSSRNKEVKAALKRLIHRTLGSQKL
In short: as §1

[4] = biological target: T4, OR10A5 (Homo sapiens) (UniProt Q9H207)
T4 sequence (whole entry): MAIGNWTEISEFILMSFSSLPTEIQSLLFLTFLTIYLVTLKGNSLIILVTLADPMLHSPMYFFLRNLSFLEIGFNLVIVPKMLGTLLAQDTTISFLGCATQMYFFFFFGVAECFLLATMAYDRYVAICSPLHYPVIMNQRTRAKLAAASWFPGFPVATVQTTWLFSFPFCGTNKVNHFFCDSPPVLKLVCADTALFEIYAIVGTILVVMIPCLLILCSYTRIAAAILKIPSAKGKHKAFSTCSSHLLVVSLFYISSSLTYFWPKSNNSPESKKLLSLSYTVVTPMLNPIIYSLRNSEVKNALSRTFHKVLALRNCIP
In short: as §1

[5] = biological target: T5, OR10A6 (Homo sapiens) (UniProt Q8NH74)
T5 sequence (whole entry): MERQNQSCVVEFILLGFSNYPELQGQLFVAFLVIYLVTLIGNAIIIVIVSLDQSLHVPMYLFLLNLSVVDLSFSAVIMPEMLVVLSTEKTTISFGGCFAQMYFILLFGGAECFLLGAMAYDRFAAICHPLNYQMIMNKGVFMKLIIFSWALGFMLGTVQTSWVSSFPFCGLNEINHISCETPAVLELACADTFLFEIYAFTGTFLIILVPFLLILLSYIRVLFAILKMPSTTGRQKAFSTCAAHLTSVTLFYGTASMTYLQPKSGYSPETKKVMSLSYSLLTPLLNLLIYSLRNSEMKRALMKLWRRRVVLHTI
In short: as §1

[6] = biological target: T6, OR10A7 (Homo sapiens) (UniProt Q8NGE5)
T6 sequence (whole entry): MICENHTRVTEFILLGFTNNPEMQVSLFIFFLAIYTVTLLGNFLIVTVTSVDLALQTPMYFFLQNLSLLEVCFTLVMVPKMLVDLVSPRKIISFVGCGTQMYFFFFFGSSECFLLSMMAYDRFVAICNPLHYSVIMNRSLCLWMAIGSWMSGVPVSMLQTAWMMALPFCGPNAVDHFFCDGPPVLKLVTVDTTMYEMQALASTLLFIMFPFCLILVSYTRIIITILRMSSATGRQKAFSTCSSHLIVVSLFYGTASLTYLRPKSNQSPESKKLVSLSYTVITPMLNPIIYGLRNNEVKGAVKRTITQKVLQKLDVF
In short: as §1

[7] = biological target: T7, OR10AD1 (Homo sapiens) (UniProt Q8NGE0)
T7 sequence (whole entry): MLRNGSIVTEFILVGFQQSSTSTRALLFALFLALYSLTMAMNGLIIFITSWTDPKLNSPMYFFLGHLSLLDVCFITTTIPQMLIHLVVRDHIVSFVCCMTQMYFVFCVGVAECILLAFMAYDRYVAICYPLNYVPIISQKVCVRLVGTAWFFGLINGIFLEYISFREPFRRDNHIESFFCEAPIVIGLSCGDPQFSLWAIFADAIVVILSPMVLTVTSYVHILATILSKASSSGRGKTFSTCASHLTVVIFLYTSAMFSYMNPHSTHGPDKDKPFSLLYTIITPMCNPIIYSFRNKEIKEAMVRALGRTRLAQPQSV
In short: as §1

[8] = biological target: T8, OR10AG1 (Homo sapiens) (UniProt Q8NH19)
T8 sequence (whole entry): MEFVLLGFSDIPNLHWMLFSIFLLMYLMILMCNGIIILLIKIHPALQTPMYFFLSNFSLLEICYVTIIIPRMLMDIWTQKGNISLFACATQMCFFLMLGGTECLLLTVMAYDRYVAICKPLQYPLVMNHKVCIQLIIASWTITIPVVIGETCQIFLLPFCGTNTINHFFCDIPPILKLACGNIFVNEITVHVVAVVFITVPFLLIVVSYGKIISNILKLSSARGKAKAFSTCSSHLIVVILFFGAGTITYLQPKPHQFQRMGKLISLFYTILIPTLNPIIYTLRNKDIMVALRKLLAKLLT
In short: as §1

[9] = biological target: T9, OR10C1 (Homo sapiens) (UniProt Q96KK4)
T9 sequence (whole entry): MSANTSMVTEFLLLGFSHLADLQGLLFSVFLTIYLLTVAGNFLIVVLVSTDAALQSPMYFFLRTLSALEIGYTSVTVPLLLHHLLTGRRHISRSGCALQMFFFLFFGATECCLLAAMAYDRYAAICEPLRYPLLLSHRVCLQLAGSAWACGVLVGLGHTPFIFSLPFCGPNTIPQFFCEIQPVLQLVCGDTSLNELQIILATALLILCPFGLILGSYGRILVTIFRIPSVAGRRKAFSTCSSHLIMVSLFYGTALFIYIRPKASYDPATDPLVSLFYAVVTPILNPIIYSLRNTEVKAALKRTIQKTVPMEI
In short: as §1

[10] = biological target: T10, OR10D3 (Homo sapiens) (UniProt Q8NH80)
T10 sequence (whole entry): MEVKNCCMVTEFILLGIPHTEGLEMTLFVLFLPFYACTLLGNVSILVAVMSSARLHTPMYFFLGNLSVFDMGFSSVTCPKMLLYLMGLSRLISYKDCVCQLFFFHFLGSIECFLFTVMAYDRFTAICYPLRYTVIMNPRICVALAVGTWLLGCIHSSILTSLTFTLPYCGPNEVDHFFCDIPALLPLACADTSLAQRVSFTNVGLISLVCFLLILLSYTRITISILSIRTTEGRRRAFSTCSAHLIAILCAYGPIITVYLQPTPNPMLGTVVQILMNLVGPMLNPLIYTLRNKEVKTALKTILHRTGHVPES
In short: as §1

[11] = system: T11, O5AN1
T11 sequence (whole entry): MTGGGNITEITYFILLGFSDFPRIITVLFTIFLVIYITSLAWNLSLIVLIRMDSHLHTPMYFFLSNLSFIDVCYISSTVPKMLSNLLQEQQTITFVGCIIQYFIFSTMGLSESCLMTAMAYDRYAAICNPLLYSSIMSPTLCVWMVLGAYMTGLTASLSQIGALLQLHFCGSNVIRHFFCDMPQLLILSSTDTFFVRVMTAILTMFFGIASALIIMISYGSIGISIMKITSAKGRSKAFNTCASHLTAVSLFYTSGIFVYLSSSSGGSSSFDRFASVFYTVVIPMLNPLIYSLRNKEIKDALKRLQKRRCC
In short: as §1

Measured: odorant receptor agonist call;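 note: active if original authors judged signal statistically different from baseline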

CCCCCC(S)C(C)CO (stereo unspecified)
not listed: [11]
inactive: all other assays above

CCCCC(S)C(C)CO (stereo unspecified)
not listed: [11]
inactive: all other assays above

O=C1CCCCCCCCCC1
inactive: [11]
